Compound activity: PubChem BioAssay, several laboratories
RanGTP-Impb inh – disruptors of Ran-importin-beta complex formation – biochemical, FRET, CFP-Ran, YFP-importin-beta, homogeneous, primary screen; cell-free CFP-Ran/YFP-importin-beta FRET ratio; 300,000 tested, 1.1% active; inhibition, % (test concentration not listed); AID 2216;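 active = more than half of the replicate wells show a fall in the fluorescence ratio signal beyond about 16%, limit read from the data, passing the limit was not always enough; inconclusive = exactly half of the replicate wells pass the set limit; inactive = fewer than half of replicates pass the limit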
IMP-1 inh-1 – inhibitors of Pseudomonas aeruginosa IMP-1 metallo-beta-lactamase | purified IMP-1, nitrocefin hydrolysis, epi-absorbance fluorescence | inhibition, % at 5.6 µM | 290,000 tested, 0.45% active;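 active = inhibition above the mean plus 3 SD of all compounds in the same screening run, cut at about 4.5% in these data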
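system = purified recombinant IMP-1 beta-lactamase | amount = 0.2 nM IMP-1, as dispensed | medium = HEPES buffer pH 7.1 with ZnSO4 and Brij 35 | times = 25 °C, 15 min preincubation, 25 min reaction | detection = plate fluorescence quenching by hydrolysis product, ex 480/em 530 nm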
Runt-CBFb FRET – Runt domain-CBFb interaction inhibition; Cerulean-Runt/Venus-CBFb FRET ratio 530/480, 1 h; inhibition, % at 20 µM; 220,000 tested, 0.46% active; AID 1496;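 active = inhibition over about 50% at 20 µM in the single-dose screen, limit read from the data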
Target sequence (Q01196 whole entry, looked up, the tested form may be a part): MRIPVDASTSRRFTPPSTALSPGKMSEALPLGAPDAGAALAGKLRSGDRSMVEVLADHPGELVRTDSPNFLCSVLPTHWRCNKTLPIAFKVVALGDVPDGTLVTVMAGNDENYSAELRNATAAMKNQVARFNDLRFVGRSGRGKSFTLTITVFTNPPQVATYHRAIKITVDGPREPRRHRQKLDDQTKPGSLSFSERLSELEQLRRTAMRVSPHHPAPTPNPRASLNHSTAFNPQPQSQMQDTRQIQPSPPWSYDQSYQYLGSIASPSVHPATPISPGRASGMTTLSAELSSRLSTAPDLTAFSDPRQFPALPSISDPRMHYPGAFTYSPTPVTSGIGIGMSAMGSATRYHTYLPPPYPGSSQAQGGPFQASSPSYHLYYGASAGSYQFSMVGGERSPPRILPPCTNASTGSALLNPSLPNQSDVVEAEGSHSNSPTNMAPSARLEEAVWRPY
Target sequence (Q13951 whole entry, looked up, the tested form may be a part): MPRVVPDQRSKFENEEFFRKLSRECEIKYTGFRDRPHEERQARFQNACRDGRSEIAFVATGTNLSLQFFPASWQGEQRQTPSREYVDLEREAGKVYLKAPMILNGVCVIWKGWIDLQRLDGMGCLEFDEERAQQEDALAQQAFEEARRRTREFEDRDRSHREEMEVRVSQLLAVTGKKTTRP
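Assay system: Cerulean-Runt domain fusion protein, energy donor; Signal: fluorescence energy transfer, 422 nm excitation, 530/480 nm emission; Timing: 1 h compound exposure, room temperature; Control set: unlabeled CBFb; Medium: Tris buffer pH 7.5 with salts and BSA; Compound: single test concentration of 20 µM, 1% DMSO final; Probe or stimulus: Venus-CBFb 100 nM.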
Runt-SMMHC FRET – inhibitors of human RUNX1 Runt domain binding to CBFb-SMMHC; Cerulean-Runt/Venus-CBFb-SMMHC FRET ratio 530/480, 1 h; 220,000 tested, 0.74% active; inhibition, % at 20 µM; Q01196+Q13951;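 active = mean inhibition across duplicate retests at 20 µM reaching about 50%, limit read from the data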;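 note: inhibitors lower the FRET ratio by blocking Runt binding to CBFb-SMMHC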
VIM-2 inh – inhibitors of Pseudomonas aeruginosa VIM-2 metallo-beta-lactamase | purified VIM-2, nitrocefin hydrolysis, epi-absorbance fluorescence | inhibition, % at 5.6 µM | 290,000 tested, 0.89% active;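 active = inhibition above the mean of all tested compounds plus 3 SD, cutoff set per screening run, cut at about 7.5% in these data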;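 note: red hydrolysis product quenches plate fluorescence so inhibitors raise well fluorescence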
Runt-CBFb TRFRET – inhibitors of human RUNX1 Runt domain binding to CBFb; shares compounds with Runt-CBFb FRET; TR-FRET RUNX1 Runt domain-CBFb binding; inhibition, % at 20 µM; 480 tested, 20% active; AID 1502; in the data active = inhibition above about 40%
IMP-1 inh-2 – blocks IMP-1 metallo-beta-lactamase in VIM-2 selectivity screen; shares compounds with VIM-2 inh; purified IMP-1, nitrocefin hydrolysis, epi-absorbance fluorescence; inhibition, % at 5.6 µM; 1,300 tested, under 10 active; call rule not given here
VIM-2 FRET inh – inhibits VIM-2 in FRET assay to exclude epi-absorbance artifacts. shares compounds with VIM-2 inh. purified VIM-2, CCF2 FRET substrate hydrolysis. inhibition, % at 5.6 µM. 1,300 tested, 23% active. AID 1857;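 active = inhibition above the mean of all tested compounds plus 3 SD, cut at about 19% in these data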
TEM-1 inh – TEM-1 inhibition, counter-screen for VIM-2 inhibitors | shares compounds with VIM-2 inh | 1,300 tested, 3% active | inhibition, % at 5.6 µM | AID 1866 | Purified TEM-1, nitrocefin hydrolysis, epi-absorbance fluorescence;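 active = inhibition above that campaign's mean inhibition plus 3 SD, cut at about 0.46% in these data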
VIM-2 inh conf – confirmation of P. aeruginosa VIM-2 metallo-beta-lactamase inhibitors | 1,300 tested, 96% active | inhibition, % at 5.6 µM | AID 2187 | shares compounds with VIM-2 inh | purified VIM-2, nitrocefin hydrolysis, epi-absorbance;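 active = inhibition of the VIM-2 beta-lactamase enzyme above about 11% from the earlier first-round screen, limit read from the data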
YIC counter – counter-screen: alters YIC FRET probe signal; 1,000 tested, 40% active; Purified YIC probe, intramolecular FRET ratio YFP/CFP; shares compounds with RanGTP-Impb inh; IC50, µM;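 active = fitted half-maximal inhibitory concentration no more than tenfold above the top dose tested; inconclusive = flat fit with 30 to 70% activity, or poor fit; inactive = half-maximal concentration beyond tenfold above the top dose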
Numbers stand for hits; . = inactive; ? = inconclusive; / = not tested or not shown. This is a sample that favours compounds with a hit; in the whole collection about 2.6% have one here.

SMILES	RanGTP-Impb inh	IMP-1 inh-1	Runt-CBFb FRET	Runt-SMMHC FRET	VIM-2 inh	others
CCCNC(=O)c1c(N)n(Cc2ccco2)c2nc3ccccc3nc12	93.0	.	52.4	58.7	.	Runt-CBFb TRFRET=.
Nc1ccccc1-[n+]1c(-c2ccccc2)cc(-c2ccccc2)cc1-c1ccccc1	41.5	.	.	.	.
c1ccc(CN2CCN(Cc3ccc4ccccc4c3)CC2)cc1	.	.	/	/	.
CCC(CO)NC(=O)C1C=C2c3cccc4[nH]cc(c34)CC2N(C)C1 (stereo not given)	.	.	.	.	.
Cc1cc(/C=C2\C(=O)NC(=O)N(c3ccc(Cl)cc3)C2=O)c(C)n1-c1sc2c(c1C#N)CCCC2	.	5.3	.	.	.
CN1C(=O)/C(=C\c2ccc(N3CCCCCC3)cc2)C(=O)NC1=S	.	.	.	.	.
CN1/C(=C\C=C2C(=O)NC(=O)NC2=O)C(C)(C)c2ccccc21	.	.	.	.	.
CC(C)CNC(=O)c1c(N)n(Cc2ccco2)c2nc3ccccc3nc12	.	.	79.2	/	.
O=S(=O)(NC1CCCCC1)OCC(Cl)(Cl)Cl	.	.	/	/	.
CCOC(=O)c1ccc(NC(=O)c2c(O)[nH]c(=O)[nH]c2=O)cc1	.	77.5	.	.	58.8
Nc1c(C(=O)NCc2ccco2)c2nc3ccccc3nc2n1CCN1CCCCC1	71.4	.	.	.	.
CN1CCN(Cc2ccccc2Sc2ccccc2)CC1	.	.	.	.	.
Cc1nn(CC(=O)N2CCC3(CC2)OCCO3)c(=O)c2cc3ccccc3n12	.	.	/	/	.
CCOC(=O)c1c(C)n(CCN2CCN(C)CC2)c2ccc(OC)cc12	.	.	.	.	60.7	IMP-1 inh-2=.;VIM-2 FRET inh=.;TEM-1 inh=.;VIM-2 inh conf=79.9
O=C(NCCO)c1nsnc1NCCCl	.	.	55.8	.	.	Runt-CBFb TRFRET=.
CC(C)OC(=O)c1c(N)n(Cc2ccco2)c2nc3ccccc3nc12	?	.	/	/	.
O=c1c2ccccc2nc(CNCC2CCCO2)n1-c1ccc(F)cc1 (stereo not given)	.	.	.	.	.
CCC(C)NC(=O)CN1C(=O)CN=C(c2ccccc2)c2ccccc21 (stereo not given)	.	.	.	.	.
O=C(C(=O)N1CCOCC1)c1cn(Cc2c(F)cccc2Cl)c2ccccc12	.	.	.	.	.
COc1ccccc1-n1c(-c2cccs2)nc2ccccc2c1=O	.	.	.	.	.
CCOC(=O)c1c(N)n(Cc2ccc(OC)cc2)c2nc3ccccc3nc12	.	.	.	110.5	.
NC(=O)Cn1cc(C(=O)c2ccccc2)c2ccccc21	.	.	/	/	.
Oc1ccccc1-[n+]1c(-c2ccccc2)cc(-c2ccccc2)cc1-c1ccccc1	.	/	/	/	/
O=C(O)CCC(=O)NCCC1=c2ccccc2=N/C1=C\c1c(O)n(Cc2ccc(F)cc2)c(=S)[nH]c1=O	.	.	.	57.7	.
CN(C)C(Cc1ccccc1)C(=O)c1ccccc1 (stereo not given)	.	.	.	.	.
SMILES	RanGTP-Impb inh	IMP-1 inh-1	Runt-CBFb FRET	Runt-SMMHC FRET	VIM-2 inh	others
O=C1C(=O)c2cccc3cccc1c23	.	5.1	.	.	.
COCCOC(=O)c1c(N)n(Cc2ccc(OC)cc2)c2nc3ccccc3nc12	.	.	51.6	105.2	.	Runt-CBFb TRFRET=.
Cc1cccc(OP(N)(=O)Oc2cccc(C)c2)c1	.	.	.	.	.
C[C@]12CC[C@@H]3c4ccc(O)c(O)c4CC[C@H]3[C@@H]1CC[C@@H]2O	?	13.6	54.5	66.2	.	Runt-CBFb TRFRET=51.9
O=c1[nH]c(=O)n(Cc2ccco2)c(O)c1C=NC1CCN(Cc2ccccc2)CC1	.	.	.	.	.
CCOC(=O)c1c(NS(=O)(=O)c2ccccc2)n(CCCOC)c2nc3ccccc3nc12	105.9	.	.	.	.
CCOP(=O)(OCC)C1(O)C(=O)Nc2ccc(Br)cc21 (stereo not given)	.	.	.	.	.
CN1CC(C#N)C2(O)c3ccccc3CCC2C1 (stereo not given)	.	.	/	/	.
COc1ccc(CCNC(=O)COC(=O)Cc2ccccc2)cc1	.	.	.	.	.
O=C1NC(=O)C(=Cc2ccc(-c3ccc(S(=O)(=O)N4CCOCC4)cc3)o2)C(=O)N1	.	5.4	/	/	.
COc1ccccc1Cn1c(SCC#N)nc2cc(C(=O)N3CCC4(CC3)OCCO4)ccc2c1=O	.	.	.	.	.
COc1ccc(Cl)cc1C(=O)C1CCCN(Cc2cnc(C)s2)C1 (stereo not given)	.	.	.	.	.
Cc1nn(Cc2ccccc2)c(C)c1C(=O)OCC(=O)NCc1ccco1	.	.	.	.	.
O=P(O)(O)Cc1c(Cl)cccc1Cl	.	.	.	.	11.9
CCOC(=O)c1c(N)n(CCCOC(=O)c2ccco2)c2nc3ccccc3nc12	23.5	.	72.4	116.0	.	Runt-CBFb TRFRET=.;YIC counter=23.8
[N-]=[N+]=NCc1cn2cccnc2n1	.	.	.	.	.
COCCCn1c(N)c(C(=O)OCCOC)c2nc3ccccc3nc21	?	.	81.0	116.1	.	Runt-CBFb TRFRET=.
O=S1(=O)CC2(N3CCOCC3)CCCCCCC21 (stereo not given)	?	.	79.5	.	.	Runt-CBFb TRFRET=.
CCCCCCn1c(O)c(C=NCCN2CCOCC2)c(=O)[nH]c1=O	.	.	.	.	.
CCN(CC)C(=O)c1ccc(NC(=O)COc2ccccc2F)cc1	.	.	.	.	.
